Assay results from ChEMBL document CHEMBL4330057, “Second generation of diazachrysenes: Protection of Ebola virus infected mice and mechanism of action” (Eur J Med Chem, 2019).
Active and inactive are the calls of the source. The rule behind the calls is not given here.

Assays:
[1] = Toxicity in 6 hrs post fertilized zebrafish embryo assessed as teratogenic effect by measuring malformation of eyes up to 50 uM up to 120 hrs post fertilization by inverted microscopic method; design: species or system Danio rerio; conditions: in vivo
[2] = test system: HeLa; assay: Inhibition of lysosome fusion with autophagosome in human HeLa cells harboring GFP-LC3 assessed as increase in GFP-LC3-2 clustering at 2 uM after 4 hrs; format: functional, cell-based
Summary of the method: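 HeLa cells stably expressing GFP-LC3 were treated with compound for 4 h, then imaged. Total GFP clusters per cell were counted. Eight-well replicates, about 500 cells/well, mean ± SD, three independent experiments.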

[3] = molecular target: Cathepsin B (Homo sapiens) (UniProt P07858); assay: Inhibition of cathepsin B activity in human HeLa cells at 2 uM after 12 hrs by magic red substrate based fluorescence assay; format: cell-based
Summary of the method: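 HeLa cells were exposed to compound for 12 h, then given the Magic Red cathepsin B peptide reporter, washed, and imaged at Ex/Em 590/630. Total intensity and average area of red fluorescence were scored by high-content analysis. Eight wells per point, about 3000 cells/well, mean ± SD, three independent experiments.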

[4] = test system: HeLa; assay: Induction of lysosomotropism in human HeLa cells infected with Ebolavirus assessed as increase in red fluorescence at 2 uM for 2 hrs by acridine orange staining based assay; format: functional, cell-based
Summary of the method: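 HeLa cells were pretreated with compound for 2 h, then given acridine orange for 30 min and washed. Red AO fluorescence in acidic compartments was imaged, and total intensity and average area were scored by high-content imaging. Eight wells per point, about 3000 cells/well, mean ± SD, representative of three independent experiments.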

[5] = Selectivity index, ratio of CC50 for human HeLa cells to EC50 for Ebolavirus H. sapiens-wt/1995/Kikwit-9510621 infected in human HeLa cells; format: toxicity, cell-based; conditions: read-out: Ratio CC50/EC50
[6] = test system: Ebolavirus; assay: Antiviral activity against Ebolavirus H. sapiens-wt/1995/Kikwit-9510621 infected in human HeLa cells assessed as inhibition of viral infection at 2 uM treated simultaneously with viral infection and measured after 24 hrs by EboV GP immunostaining based high content imaging analysis; format: functional, organism-based
[7] = test system: HeLa; assay: Induction of lysosomotropism in human HeLa cells infected with Ebolavirus assessed as clustering of late endosomes/lysosomes in cytoplasm at 2 uM for 1 hr by Lysosensor DND189 staining based assay; format: functional, cell-based
Summary of the method: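 HeLa cells treated 1 h (2 μM; bafilomycin A1 0.01 μM as control), then LysoSensor DND 189 for 10 min. Washed and imaged live at 443/505 nm (dye) and 405/450 nm (compound). Fluorescence intensity/area quantified. Mean ± SD of 8 wells, about 3000 cells each, three independent experiments.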

[8] = Toxicity in 6 hrs post fertilized zebrafish embryo assessed as lethal effect on somite formation up to 50 uM up to 120 hrs post fertilization by inverted microscopic method; design: species or system Danio rerio; conditions: in vivo
[9] = Toxicity in 6 hrs post fertilized zebrafish embryo assessed as lethal effect on heart beat up to 50 uM up to 120 hrs post fertilization by inverted microscopic method; format: tissue-based, Danio rerio; conditions: in vivo
[10] = Drug uptake in C57Bl/6 mouse serum at 10 mg/kg/day, ip qd for 7 days measured on day 7 at 5 to 240 mins post dose by UHPLC/MS analysis; format: ADME, organism-based; conditions: in vivo, read-out: Drug uptake
[11] = molecular target: Procathepsin L (Homo sapiens) (UniProt P07711); assay: Inhibition of cathepsin L activity in human HeLa cells at 2 uM after 6 hrs by HCA; format: cell-based
Chain of Procathepsin L (Homo sapiens) (P07711 114-333 limits assumed): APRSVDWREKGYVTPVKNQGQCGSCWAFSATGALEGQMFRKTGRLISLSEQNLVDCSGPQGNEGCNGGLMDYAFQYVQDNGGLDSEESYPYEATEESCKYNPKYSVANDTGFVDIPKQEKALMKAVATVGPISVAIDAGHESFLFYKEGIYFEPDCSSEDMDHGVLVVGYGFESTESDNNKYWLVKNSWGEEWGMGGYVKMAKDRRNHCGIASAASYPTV

[12] = Drug uptake in C57Bl/6 mouse serum at 10 mg/kg/day, ip qd for 7 days measured on day 5 at 15 to 180 mins post dose by UHPLC/MS analysis; format: ADME, organism-based; conditions: in vivo, read-out: Drug uptake
[13] = molecular target: Albumin (Homo sapiens, UniProt P02768); assay: Binding affinity to human serum albumin at compound to protein molar ratio of 1:20 after 10 mins by fluorescence spectral analysis; format: ADME; conditions: isolated protein
Chain of Albumin (P02768 whole entry): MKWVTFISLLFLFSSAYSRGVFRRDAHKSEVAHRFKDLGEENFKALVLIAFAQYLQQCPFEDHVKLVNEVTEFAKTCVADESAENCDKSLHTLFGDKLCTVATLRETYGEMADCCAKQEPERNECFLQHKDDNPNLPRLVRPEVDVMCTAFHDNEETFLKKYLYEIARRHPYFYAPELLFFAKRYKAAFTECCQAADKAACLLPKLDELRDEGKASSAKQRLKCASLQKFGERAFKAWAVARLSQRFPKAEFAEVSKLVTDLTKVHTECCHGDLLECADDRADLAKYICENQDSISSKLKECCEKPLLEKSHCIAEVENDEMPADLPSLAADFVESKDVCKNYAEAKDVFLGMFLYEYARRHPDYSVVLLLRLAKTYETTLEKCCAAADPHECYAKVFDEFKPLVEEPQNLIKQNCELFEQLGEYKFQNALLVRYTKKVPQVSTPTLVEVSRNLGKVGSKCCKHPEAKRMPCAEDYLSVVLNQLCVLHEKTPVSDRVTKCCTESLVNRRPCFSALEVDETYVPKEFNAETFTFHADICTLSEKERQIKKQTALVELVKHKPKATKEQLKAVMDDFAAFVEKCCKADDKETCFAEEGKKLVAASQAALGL
Summary of the method: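 Protein fluorescence spectra recorded while compound was added in increasing amounts. Stern-Volmer binding constant (KSV) derived from the fluorescence change.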

[14] = test system: Zaire ebolavirus; assay: Antiviral activity against Ebolavirus Mayinga infected in Balb/c mouse assessed as protection against viral infection by measuring host survival at 10 mg/kg, ip administered 2 hrs prior to viral infection daily for 6 days and measured for 14 days relative to control; format: functional, 1976
[15] = Solubility of the compound in pH 7.4 buffer by laser nephelometric method; format: physicochemical
Summary of the method: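 Solubility at pH 7.4 was measured by laser nephelometry (light scattering), in triplicate.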

[16] = Toxicity in Balb/c mouse infected with Ebolavirus Mayinga assessed as weight loss at 1 to 10 mg/kg, ip administered 2 hrs prior to viral infection daily for 6 days and measured for 14 days; format: organism-based; conditions: in vivo, 336 h
[17] = Acute toxicity in C57Bl/6 mouse assessed as effect on behavior at 20 mg/kg/day, ip qd for 7 days measured twice daily for 28 days; format: organism-based; conditions: in vivo, 672 h
Summary of the method: (§1)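 Six healthy mice received 20 mg/kg i.p. once daily for seven doses. Behaviour and appearance observed twice daily for 28 days after the last dose.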

[18] = Apparent permeability from apical to basolateral side in MDCK cells; format: ADME, cell-based, Canis lupus familiaris; conditions: dog
Summary of the method: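 Apparent permeability measured in MDCK cell monolayers, apical→basolateral and basolateral→apical directions, three biological replicates.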

[19] = test system: Vesicular stomatitis virus; assay: Antiviral activity against VSV expressing GFP infected in human HeLa cells assessed as inhibition of viral infection at 0.1 uM pre-incubated for 2 hrs followed by viral infection and measured after 6 hrs by cell mask deep red staining based assay; format: functional, organism-based
Summary of the method: (§2)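 HeLa cells pretreated 2 h with compound, then infected with rVSV-EBOV-GP-GFP (8 h) or VSV-GFP (6 h), and stained with Cell Mask Deep Red. Relative inhibition = 1 minus (% GFP-expressing cells normalised to mock). Mean ± SD of three replicates, representative of three independent experiments.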

[20] = Myelotoxicity in 6 hrs post fertilized transgenic mpx:GFP zebrafish embryo assessed as reduction in neutrophil occurrence up to 40 uM measured at 72 hrs hrs post fertilization by fluorescence assay; design: species or system Danio rerio
Summary of the method: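 Tg(mpx:GFP) zebrafish embryos with GFP-labelled neutrophils were treated with compound. At 72 hpf, neutrophil fluorescence of the whole embryo and neutrophil occurrence were assessed.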

[21] = Hepatotoxicity in 6 hrs post fertilized transgenic l-fabp:EGFP zebrafish embryo assessed as change in liver area index up to 30 uM up to 120 hrs post fertilization by fluorescence assay; format: toxicity, Danio rerio; conditions: in vivo
Summary of the method: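 Tg(l-fabp:EGFP) zebrafish embryos exposed from 6 hpf. At 120 hpf, liver area index (liver area/lateral body area) and liver fluorescence assessed by in vivo imaging.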

[22] = Half life in human liver microsomes; format: ADME, Microsome
Summary of the method: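 Substrate depletion with mouse or human liver microsomes, 1 h at 37 °C. Clearance (μL/min/mg) and half-life derived.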

[23] = test system: Vesicular stomatitis virus; assay: Antiviral activity against VSV expressing GFP infected in human HeLa cells assessed as inhibition of viral infection at 50 uM pre-incubated for 2 hrs followed by viral infection and measured after 6 hrs by cell mask deep red staining based assay; format: functional, organism-based; summary of the method: as §2
[24] = molecular target: Cytochrome P450 3A4 (Homo sapiens, UniProt P08684); assay: Inhibition of CYP3A4 (unknown origin) using 7-benzyloxyquinoline as substrate; format: ADME
Chain of Cytochrome P450 3A4 (P08684 whole entry): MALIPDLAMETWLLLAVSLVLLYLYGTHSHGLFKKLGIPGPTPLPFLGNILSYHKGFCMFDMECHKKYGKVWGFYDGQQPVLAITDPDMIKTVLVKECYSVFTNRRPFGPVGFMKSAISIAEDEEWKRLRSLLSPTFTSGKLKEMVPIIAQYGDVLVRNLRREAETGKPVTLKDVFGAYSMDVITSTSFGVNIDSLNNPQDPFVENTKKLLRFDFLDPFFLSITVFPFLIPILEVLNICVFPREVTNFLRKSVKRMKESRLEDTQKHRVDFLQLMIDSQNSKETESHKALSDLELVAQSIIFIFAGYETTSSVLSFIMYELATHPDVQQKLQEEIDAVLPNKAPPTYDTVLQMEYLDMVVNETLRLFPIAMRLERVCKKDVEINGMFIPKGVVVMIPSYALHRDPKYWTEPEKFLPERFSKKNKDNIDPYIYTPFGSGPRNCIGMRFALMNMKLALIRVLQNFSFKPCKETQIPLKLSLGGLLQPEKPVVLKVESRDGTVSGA
Summary of the method: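 CYP IC50 was taken from the net fluorescent signal after incubation at 37 °C for a set time with active cytochrome P450 enzyme and a fluorescent probe substrate.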

[25] = Acute toxicity in C57Bl/6 mouse assessed as effect on appearance at 20 mg/kg/day, ip qd for 7 days measured twice daily for 28 days; format: organism-based; conditions: in vivo, 672 h; summary of the method: as §1

Structure (SMILES) | Activity [1] | inhibition [2] | inhibition [3] | Activity [4] | selectivity ratio [5] | Activity [6] | Activity [7] | Activity [8] | Activity [9] | inhibition [11] | KSV [13] | other results
Cl.Cl.Cl.Cl.c1cc(NCCN2CCOCC2)c2ccc3c(ccc4c(NCCN5CCOCC5)ccnc43)c2n1 | Non-Toxic | Active | Active | inactive | > 28.5 | Active | Active | Non-Toxic | Non-Toxic | Active | 1.13 ×10⁵ /M | concentration [10]: 460 to 650 nM; concentration [12]: 460 to 1030 nM
Cl.Cl.Cl.Cl.c1cc(NCCCCN2CCOCC2)c2ccc3c(ccc4c(NCCN5CCOCC5)ccnc43)c2n1 | Non-Toxic | Active | Active | inactive | 30 | Active | Active | Non-Toxic | Non-Toxic | Active | 8.85 ×10⁴ /M | Activity [14]: 100%; solubility kinetic [15]: > 50 µg/mL; Activity [16]: Non-Toxic; Activity [17]: Non-Toxic; Papp A→B [18]: 39.3 to 67.2 ×10⁻⁶ cm/s; Activity [19]: inactive; Activity [20]: Non-Toxic; Activity [21]: Non-Toxic; half-life [22]: 42.1 min; Activity [23]: Active; INH [24]: > 10 µM; Activity [25]: Non-Toxic
